Screening data deposited in PubChem by Johns Hopkins Ion Channel Center.
The list is not random: actives were taken first. Their share in the collection is about 2.3%.
TRPC4 potent = positive allosteric modulators of TRPC4, primary screen, cell-based, mouse TRPC4beta, HEK293 mu-opioid, Fluo-4 calcium | Short transient receptor potential channel 4 (Mus musculus), Q9QUQ5 | DAMGO EC20, Fluo-4 Ca2+ flux; active compounds read high | B-score at 10 µM | 310,000 tested, 0.42% active | AID 2227, 2009;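 active means B-score of calcium response area above 5 SD of library B-scores, with initial fluorescence ratio within 5 SD of library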;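 further: B-score of integrated fluorescence ratio over time as area under calcium response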
TRPC6 activator = mouse TRPC6 channel activators, primary screen, cell-based, HEK293, membrane potential dye. Short transient receptor potential channel 6 (Mus musculus), Q61143. HEK293-TRPC6 membrane potential dye fluorescence; active compounds read high. B-score at 10 µM. 310,000 tested, 0.13% active. AID 2550, 2010;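 active means B-score of the integrated fluorescence ratio above library mean plus 3 SD, and starting fluorescence ratio within library mean plus 5 SD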;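 further: higher score means more depolarization so channel activation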
Target sequence (Q61143 whole entry, looked up): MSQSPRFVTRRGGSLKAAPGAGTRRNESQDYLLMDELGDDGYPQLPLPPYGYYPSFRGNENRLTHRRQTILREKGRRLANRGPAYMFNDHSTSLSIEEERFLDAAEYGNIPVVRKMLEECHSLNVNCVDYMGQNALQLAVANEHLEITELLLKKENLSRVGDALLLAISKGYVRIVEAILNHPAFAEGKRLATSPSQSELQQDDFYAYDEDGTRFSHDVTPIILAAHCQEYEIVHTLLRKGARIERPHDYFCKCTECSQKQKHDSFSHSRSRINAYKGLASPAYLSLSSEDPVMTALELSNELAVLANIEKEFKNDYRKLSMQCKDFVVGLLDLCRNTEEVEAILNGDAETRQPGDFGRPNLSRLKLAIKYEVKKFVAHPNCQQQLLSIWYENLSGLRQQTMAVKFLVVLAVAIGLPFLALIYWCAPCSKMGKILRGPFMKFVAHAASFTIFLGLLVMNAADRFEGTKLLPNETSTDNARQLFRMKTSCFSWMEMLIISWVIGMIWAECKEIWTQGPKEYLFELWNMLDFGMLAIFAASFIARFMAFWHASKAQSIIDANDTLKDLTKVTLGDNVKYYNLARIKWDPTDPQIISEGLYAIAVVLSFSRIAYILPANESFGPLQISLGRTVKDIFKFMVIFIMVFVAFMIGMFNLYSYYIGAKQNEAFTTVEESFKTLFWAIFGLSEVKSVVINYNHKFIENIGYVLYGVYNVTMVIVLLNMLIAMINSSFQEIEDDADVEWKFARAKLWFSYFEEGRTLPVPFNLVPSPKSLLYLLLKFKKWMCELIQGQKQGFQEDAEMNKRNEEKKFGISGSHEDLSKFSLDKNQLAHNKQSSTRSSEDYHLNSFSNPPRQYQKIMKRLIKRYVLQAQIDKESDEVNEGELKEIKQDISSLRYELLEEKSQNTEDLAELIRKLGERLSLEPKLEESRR
TRPC4 block = inhibitors of mouse TRPC4 channel, primary screen, Fluo4 calcium, HEK293 TRPC4beta/mu-opioid cells; Short transient receptor potential channel 4 (Mus musculus), Q9QUQ5; DAMGO-evoked Fluo4 calcium flux; active compounds read low; B-score at 10 µM; 300,000 tested, 0.39% active; AID 2247, 2010;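 active means B-score over 3 SD under the library average, no early fluorescence shift, positive overall ratio signal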
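Test system – stable TRPC4beta/mu-opioid receptor HEK293 cells · Probe or stimulus – DAMGO, a submaximal dose followed by a maximal one · Dosing – one concentration per compound · Signal – Fluo4 calcium fluorescence by kinetic imaging, 5 s 1 Hz baseline · Evaluation – per-well B score of integrated baseline-normalized Fluo4 ratio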
TRPC4 agonist = activators of mouse TRPC4 channel, primary screen, Fluo4 calcium, HEK293 TRPC4beta/mu-opioid cells; Short transient receptor potential channel 4 (Mus musculus), Q9QUQ5; Fluo4 calcium fluorescence; active compounds read high; B-score at 10 µM; 310,000 tested, 0.49% active;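 active means B-score above 5 SD of library B-scores, and initial fluorescence ratio not above library mean plus 5 SD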;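 further: positive B-score marks a calcium rise read as TRPC4 activation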
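Assay system – TRPC4beta and mu-opioid receptor HEK293 stable cells · Measured by – Fluo4 fluorescence, kinetic · Schedule – dye loading 45 min room temperature, 110 s kinetic read · Read-out – B-scored integrated calcium fluorescence ratio · Controls – buffer and maximal DAMGO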
TRPC6 inh = mouse TRPC6 channel inhibitors, primary screen, cell-based, HEK293, membrane potential dye | Short transient receptor potential channel 6 (Mus musculus), Q61143 | ACh-evoked depolarization; active compounds read low | B-score at 10 µM | 310,000 tested, 1.1% active;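 active means B-score under library mean minus 3 SD, initial fluorescence not abnormally high, positive integrated signal ratio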;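 further: B-score derived from integrated fluorescence ratio over the kinetic read; more negative B-score means stronger inhibition of depolarization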
HEK293 TRPC6 ctr = parental HEK293 membrane potential modulation, confirmation, counter-screen for TRPC6 modulator project, cell-based | shares compounds with TRPC6 inh | membrane potential dye fluorescence | membrane potential signal change, % at 10 µM | 2,400 tested, 51% active | AID 488924, 2010;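 active means membrane potential signal moves up or down beyond 5 SD from buffer-only wells, on both duplicate plates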
HEK293 MPD ctr 2 = second counter-screen for TRPC6 modulators: effect in parental HEK293 cells | AID 488926 | inhibition, % at 10 µM | shares compounds with TRPC6 inh | 2,400 tested, 14% active | membrane potential dye fluorescence; after compound, maximal acetylcholine stimulation;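 active means membrane potential signal drops by more than 5 SD from the mean control signal, in both duplicate plates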;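 further: plate controls were acetylcholine ECmax control wells for no effect and buffer only wells for full effect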
TRPC4 ctr mod = TRPC4 modulation by TRPC6 hit compounds, confirmation, selectivity assay for TRPC6 modulator project, cell-based, HEK293 TRPC4/mu-opioid, membrane potential dye, mouse. shares compounds with TRPC6 inh. membrane potential fluorescence. percent change from control (negative = decrease, positive = increase), % at 10 µM. 2,400 tested, 69% active;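 active means membrane potential signal moved up or down beyond 5 SD of buffer control wells, in both duplicate plates, actives on both sides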;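 further: plate controls were assay buffer wells for no effect and DAMGO maximal-effect wells for full effect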
TRPC4/MOR inh 2 = second selectivity test of TRPC6 modulators against mouse TRPC4; shares compounds with TRPC6 inh; HEK293 TRPC4/mu-opioid, membrane potential dye fluorescence; stimulated with maximal-effect DAMGO; inhibition, % at 10 µM; 2,400 tested, 55% active; AID 488928;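 active means drop in membrane potential signal beyond 5 SD of the control wells in both duplicate plates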;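 further: TRPC4 counter screen for TRPC6 hits run under conditions tuned for TRPC6 not TRPC4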
TRPC6 inh conf = mouse TRPC6 channel inhibitors, confirmation, HEK293 cells, membrane potential dye, duplicate. shares compounds with TRPC6 inh. ACh-evoked depolarization. inhibition, % at 10 µM. 3,300 tested, 43% active. AID 488960, 2010;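 active means fluorescence ratio falls more than 5 SD below the full-stimulation control mean, in both duplicate runs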;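 further: integrated fluorescence ratio of peak minus minimum over baseline after agonist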
TRPC6 act confirm = mouse TRPC6 channel activators, confirmation, HEK293 cells, membrane potential dye, duplicate | shares compounds with TRPC6 inh | activation, % at 10 µM | HEK293-TRPC6 membrane potential dye fluorescence, FDSS | AID 488961, 2010 | 2,800 tested, 11% active;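 active means ratio signal rise beyond 5 SD above unstimulated control wells' mean, seen in both duplicate runs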;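 further: plate controls were buffer EC0 wells for no effect and acetylcholine ECmax response for full effect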
Starred values were filed as active, the others as inactive; i = inactive; x = not tested or not shown.

SMILES	TRPC4 potent	TRPC6 activator	TRPC4 block	TRPC4 agonist	TRPC6 inh	HEK293 TRPC6 ctr	HEK293 MPD ctr 2	TRPC4 ctr mod	TRPC4/MOR inh 2	TRPC6 inh conf	TRPC6 act confirm
Cc1nc2c(C(=O)N3CCCCC3)cnn2c(C)c1Cc1ccccc1F	i	21.8*	i	i	-10.9*	147.0%*	i	28.5%*	30.0%*	114.0%*	177.5%*
C#CCn1cnc2c(oc3ccccc32)c1=O	i	i	i	i	-5.03*	i	i	i	i	i	i
CN1CCN(c2nc3c(c(=O)[nH]c(=O)n3C)n2CCCSc2ncccn2)CC1	i	i	i	i	-5.9*	-166.0%*	i	-30.0%*	i	i	i
Nc1nonc1C(=O)NCCNCc1ccccc1OCc1ccc(F)cc1	i	i	i	i	-6.31*	141.0%*	i	12.5%*	86.5%*	46.5%*	x
CCN(CC)c1ccc(CN2CCC(C(=O)NCc3ccc(C)cc3)CC2)cc1	i	i	i	i	-5.09*	i	i	i	77.0%*	57.5%*	i
CCn1c(SC)nnc1C1CCN(CC(=O)Nc2ccccc2N2CCOCC2)CC1	i	i	i	i	-5.38*	i	i	i	i	i	i
O=C(/C=C/c1ccc2c(c1)OCO2)Nc1c(C(=O)O)[nH]c2ccccc12	i	14.5*	i	i	i	i	i	16.0%*	i	i	54.0%*
O=C1S/C(=C\c2ccc(N3CCOCC3)o2)C(=O)N1Cc1c(F)cccc1Cl	17*	28.4*	i	43*	i	226.0%*	i	117.0%*	i	i	i
O=C(Nc1nc2ccccc2n1CCN1CCCCC1)c1ccc(Cl)cc1	i	i	i	i	i	x	x	x	x	x	x
O=C(c1ccco1)N(Cc1cccc(Cl)c1)C1CCS(=O)(=O)C1 (stereo not drawn)	i	i	i	i	i	x	x	x	x	x	x
N#CCC(=O)N/N=C/c1cc([N+](=O)[O-])ccc1N1CCOCC1	i	i	i	i	i	x	x	x	x	x	x
COC(=O)c1cc(-c2ccc(Cl)cc2)n[nH]1	i	i	i	i	i	x	x	x	x	x	x
CC1CC(C)CN(CC(O)COCc2ccccc2)C1 (stereo not drawn)	i	i	i	i	i	x	x	x	x	x	x
COc1cc(S(=O)(=O)NCc2ccccc2)ccc1Br	i	i	i	i	i	x	x	x	x	x	x
CCN1CCN(c2nn3c(=O)c4ccccc4nc3c3ccccc23)CC1	i	i	i	i	-5.26*	i	i	i	52.0%*	41.5%*	i
CCOC(=O)c1oc2ccccc2c1NC(=O)CN1CCN(C)CC1	i	i	i	i	i	x	x	x	x	x	x
OCCNc1c2ccccc2nc2ccccc12	i	i	i	i	-9.52*	-233.0%*	i	-37.5%*	46.0%*	56.0%*	i
CCCCCC(=O)NNC1CC(=O)N(c2cccc(OCC)c2)C1=O (stereo not drawn)	i	i	i	i	i	x	x	x	x	x	x
COc1cc(C(=O)Nc2ccc(N(C)C)cc2)cc(OC)c1OC	i	i	i	i	-6.4*	i	i	i	i	i	i
CC(=O)CCc1ccc(OCCCCN2CCC(Cc3ccccc3)CC2)cc1	i	i	i	i	-8.39*	i	i	i	70.0%*	46.0%*	x
Cc1cc(C)c(OCCOCCN2CCN(C)CC2)c(Cl)c1	i	i	i	i	i	x	x	x	x	x	x
O=C(CCC(=O)OCC(=O)c1ccc(C(F)(F)F)cc1)OCC(=O)c1ccc(C(F)(F)F)cc1	i	i	i	i	i	x	x	x	x	x	x
CSCc1ccc(C(=O)N2CCC(N3CCC(C(=O)NC(C)C)CC3)CC2)o1	i	i	i	i	i	x	x	x	x	x	x
COCCCN(C(=S)Nc1c(C)cc(C)cc1C)C(C)c1ccccn1 (stereo not drawn)	i	i	i	i	i	x	x	x	x	x	x
COc1ccc(-c2cc(=O)oc3c(C)c(O)c(CN(C)C)cc23)cc1	i	i	i	i	i	x	x	x	x	x	x
CCN(CC)CCNC(C(=O)Nc1cccc(C(C)=O)c1)c1ccccc1 (stereo not drawn)	i	i	i	i	-6.76*	i	i	i	i	i	i
CCCN(CC(=O)Nc1ccccc1C)C(=O)c1ccc(=O)n(Cc2ccccc2)n1	i	i	i	i	-5.1*	89.5%*	i	16.5%*	i	i	i
N#Cc1ccc(NC(=O)Nc2ccc(Cl)cc2)cc1	i	i	i	i	i	x	x	x	x	x	x
NC(N)=Nc1nc(-c2ccccc2)c2ccccc2n1	i	i	i	i	-5.43*	-174.5%*	i	-30.0%*	33.0%*	i	i
O=C(COC(=O)/C=C/C(=O)OCC(=O)Nc1ccccc1F)Nc1ccccc1F	i	i	i	i	i	x	x	x	x	x	x
